Source: PubChem BioAssay (The Scripps Research Institute Molecular Screening Center)
MBD2 inh – inhibitors of MBD2 binding to methylated DNA, primary screen, biochemical, TR-FRET, DNA-binding domain, human; Methyl-CpG-binding domain protein 2 (Homo sapiens), Q9UBB5; MBD2 binding to methylated oligonucleotide; inhibition, % at 4.4 µM; actives 0.31% (n = 370,000); AID 686964, 2013; in the data active = inhibition above about 13%
UHRF1 MBD2 ctr – UHRF1 methylated DNA binding inhibitors, primary screen, counter-screen for MBD2 inhibitor project, biochemical, TR-FRET, human UHRF1, single concentration; actives 0.75% (n = 370,000); AID 687016, 2013; UHRF1 binding to methylated oligo; inhibition, % at 4.4 µM; E3 ubiquitin-protein ligase UHRF1 (Homo sapiens), Q96T88; in the data active = inhibition above about 21%;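 note: UHRF1 SRA domain binding a hemimethylated CpG hairpin DNA probe; 0% = median of test compound wells and 100% = reference inhibitor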
LEDGF integ inh – blockers of LEDGF/p75-dependent integrase strand transfer – biochemical, TR-FRET, high throughput, primary screen | AID 743269, 2014 | actives 0.64% (n = 370,000) | inhibition, % at 3.7 µM | HIV-1 integrase (with human LEDGF/p75) | TR-FRET IN-LEDGF/p75 DNA integration, Eu/Cy5;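 active = inhibition above the screen-wide mean plus 3 SD, cut at about 13% in these data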;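 note: signal is the Cy5 over europium emission ratio at 671 and 618 nm; 0% = plate median of compound wells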
PRMT1 FP inh – PRMT1 methyltransferase inhibitors, primary screen, biochemical, fluorescence polarization; actives 1.3% (n = 370,000); AID 652257, 2013; recombinant PRMT1, activity-based probe fluorescence polarization; Protein arginine N-methyltransferase 1 (Homo sapiens), Q99873; inhibition, % at 2.79 µM;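 active = inhibition above about 21% made by adding two undisclosed values, limit read from the data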
Target sequence (Q99873 whole entry, looked up): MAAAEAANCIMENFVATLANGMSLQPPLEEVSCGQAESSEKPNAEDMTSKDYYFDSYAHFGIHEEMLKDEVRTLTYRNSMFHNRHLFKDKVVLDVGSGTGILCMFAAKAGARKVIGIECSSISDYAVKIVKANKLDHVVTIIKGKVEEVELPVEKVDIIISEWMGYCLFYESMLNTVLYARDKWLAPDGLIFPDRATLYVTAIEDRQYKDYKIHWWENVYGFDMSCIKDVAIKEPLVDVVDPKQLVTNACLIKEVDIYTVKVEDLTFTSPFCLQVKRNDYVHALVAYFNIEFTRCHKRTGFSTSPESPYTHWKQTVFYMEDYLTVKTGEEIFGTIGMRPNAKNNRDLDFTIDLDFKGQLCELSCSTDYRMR
RBBP9 inh – human RBBP9 inhibitors, primary screen, biochemical, fluorescence polarization, FP-Rh probe, HTS | Serine hydrolase RBBP9 (Homo sapiens), O75884 | recombinant RBBP9 | inhibition, % at 7.94 µM | actives 0.2% (n = 220,000);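 active = inhibition above the campaign mean of all tested compounds plus 3 SD, cut at about 14% in these data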;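 note: plate controls were DMSO wells with RBBP9 for no effect and wells lacking RBBP9 protein for full effect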
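Test system: recombinant human RBBP9. Quantity: 2.5 µM RBBP9 dispensing solution, before mixing. Detection: FP readout at 525/598 nm. Reagent: Serine-hydrolase probe FP-Rh, 375 nM pre-mixing. Measure: % inhibition. Control set: DMSO-treated enzyme wells and wells lacking RBBP9. Buffer or medium: Tris-NaCl-Pluronic buffer, pH 8.0. Times: preincubation 30 min plus labeling 45 min at 25 °C.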
ABHD5-PLIN5 inh – ABHD5-PLIN5 interaction inhibitors, primary screen, cell lysate, split luciferase complementation, luminescence; actives 0.78% (n = 360,000); inhibition, % at 4 µM; Perilipin-5 (Homo sapiens) + 1-acylglycerol-3-phosphate O-acyltransferase ABHD5 (Homo …; Split G. princeps luciferase complementation, 4 h; AID 602281, 2012;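 active = inhibition above the mean inhibition across every tested compound plus 3 SD, cut at about 22% in these data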;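 note: 0% = DMSO only wells and the 100% control is not disclosed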
* = called active by the depositor; / = no result shown. This is a sample that favours compounds with a hit; in the whole collection about 3.1% have one here.

SMILES | MBD2 inh | UHRF1 MBD2 ctr | LEDGF integ inh | PRMT1 FP inh | RBBP9 inh | ABHD5-PLIN5 inh
CCN(CC)C(=S)Nc1ccc(OC(F)F)cc1 | -6 | -1 | -1 | 0 | -1 | -2
Cc1ccc(/C=C/C(=O)Nc2ncc(C)s2)o1 | -5 | -2 | 4 | 16 | 2 | 11
CC(C)Cc1cc(C(=O)Nc2cc(Cl)ccc2Cl)no1 | 4 | 1 | -1 | 2 | -2 | -4
COC(=O)[C@]12CCCCC=C1N(Cc1ccc(OC)cc1)C(=O)[C@@H]2CC(=O)NCC12CC3CC(CC(C3)C1)C2 | -1 | -1 | 8 | -1 | / | /
CS(=O)(=O)c1ccc(N)c(SSc2cc(S(C)(=O)=O)ccc2N)c1 | 3 | 3 | -4 | 87* | / | 83*
CCC(C)c1c(O)nc(SCC(=O)Nc2ccccc2)[nH]c1=O (configuration not stated) | 0 | 1 | -3 | 3 | -5 | -5
Cc1ccc(N2C(=O)N(CC(=O)Nc3cc(Cl)ccc3C)C(=O)C2C)cc1 (configuration not stated) | 5 | 6 | -4 | 1 | / | -4
CCOC(=O)C1CCCN(C(=O)c2cc(Cl)ccc2Cl)C1 (configuration not stated) | 10 | 22* | 0 | 0 | 0 | 2
COc1ccc2[nH]c3c(c2c1)CCN[C@]31C(=O)N(Cc2ccccc2)c2ccccc21 | 1 | 0 | -5 | 3 | / | /
CCC[C@H]1[C@@H](NC(=O)c2ccc(Cl)cc2)CC[C@@]23CCCN2C(=O)CCC[C@@H]13 | 4 | 0 | -3 | 1 | / | /
N#CCC(=O)Nc1ccc(C(=O)Nc2cccc(S(=O)(=O)N3CCCC3)c2)cc1 | 2 | 69* | 1 | -5 | / | -7
CCOC(=O)[C@]12CCCC=C1N(Cc1ccc(OC)cc1)C(=O)[C@@H]2CC(=O)NCCCCc1ccccc1 | 2 | 1 | 1 | 8 | / | /
COc1ccc(C(=O)NCC(=O)OCc2ccc(Br)cc2)cc1 | -2 | 1 | 0 | 2 | -6 | 0
C#CCNC(=O)C[C@H]1C[C@@]2(C(=O)OC)C(=C[C@H](C3CCCC3)O[C@@H]2C)N(CCc2ccc(OC)c(OC)c2)C1=O | -1 | -1 | -4 | -1 | / | /
CCOC(=O)c1cccc(NC(=S)NC(=O)c2cccnc2)c1 | 9 | 6 | 1 | 22* | / | 4
Cc1ccc(S(=O)(=O)N2CC[C@@]3(Cc4ccccc4)Cc4ccccc4C[C@@H]23)cc1 | 2 | 1 | -7 | -1 | / | /
COc1cc(/C=C/C(=O)c2ccc(NS(=O)(=O)c3ccc(C)cc3)cc2)cc(OC)c1O | 4 | 5 | -1 | 7 | 3 | 38*
CCOC(=O)C1=CN(Cc2ccco2)S(=O)(=O)N(C)C1CC (configuration not stated) | 2 | 22* | 6 | 3 | / | 7
CCOC(=O)c1cc(NC(=O)Cc2ccc(S(=O)(=O)N3CCOCC3)s2)cc(C(=O)OCC)c1 | 9 | 26* | 2 | -1 | / | 4
CC(C)CCn1nnnc1C(c1ccc(F)cc1)N1CCC(C(N)=O)CC1 (configuration not stated) | 7 | 22* | 3 | 1 | -3 | 5
O=C(CCC(=O)c1ccc(Cl)cc1)OCn1nnc2ccccc2c1=O | -2 | 56* | 2 | -2 | / | 8
COC(=O)c1cc(C)sc1NC(=O)CSc1ncccn1 | 3 | 3 | -2 | 22* | / | 0
COC(=O)[C@]12C[C@H](CC(=O)NCC3CCCCC3)C(=O)N(Cc3ccc(Cl)cc3Cl)C1=C[C@H](COCc1ccccc1)O[C@@H]2C | -2 | 2 | -2 | 0 | / | /
S=C1Cc2ccccc2N1 | -3 | 13 | 1 | 35* | -3 | 86*
COc1ccc(N2CCN(C(=O)c3ccc4c(c3)NC(=O)C(CSCc3ccccc3F)N4)CC2)cc1 (configuration not stated) | -2 | 2 | 2 | 37* | / | -2
O=C(Cc1c[nH]c2ccccc12)Nc1ccc(Nc2cccnc2)cc1 | 0 | 2 | -3 | 1 | / | /
